Laboratory results reported in ChEMBL document CHEMBL1671817, “Synthesis of cationic antimicrobial β(2,2)-amino acid derivatives with potential for oral administration” (J Med Chem, 2011).
Converted amounts (≈) assume the structure as drawn. The source made the active and inactive calls. The rule behind the calls is not given here.

Tests used:
Staphylococcus aureus [1] = experiment: Antimicrobial activity against Staphylococcus aureus assessed as cell wall mesosome structure and septum of bacteria at 234 uM after 2 hrs by transmission electron microscopy; assay type: functional, organism-based
[2] = test system: Staphylococcus epidermidis; experiment: Antimicrobial activity against methicillin-resistant Staphylococcus epidermidis ATCC 27626; assay type: functional
Method in brief: (§1)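 MIC screen run at a contract lab. Each compound, as its ditrifluoroacetate salt, tested in duplicate at 200, 100, 50, 35, 15, 10, 5, 2.5, 1 and 0.5 μg/mL. Molar values calculated from the salt form. Gentamicin used as positive control.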

[3] = Therapeutic index, ratio of EC50 for human RBC hemolytic activity to MIC for Staphylococcus aureus ATCC 25923; conditions: human red blood cells (RBC), read-out: TI
Method in brief: (§2)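 Index taken as hemolytic EC50 divided by MIC for each strain. Hemolysis: human RBCs from heparinized blood, washed with 37 °C PBS, diluted to 10% hematocrit. Cells exposed at 1% v/v final to compound in PBS at 1–1000 μg/mL for 1 h at 37 °C with agitation. Hemoglobin read by supernatant A405 against PBS and 0.1% Triton X-100 controls. MICs in duplicate at 0.5–200 μg/mL.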

Staphylococcus aureus [4] = experiment: Antimicrobial activity against methicillin-resistant Staphylococcus aureus ATCC 33591; assay type: functional; method in brief: as §1
[5] = Therapeutic index, ratio of EC50 for human RBC hemolytic activity to MIC for Escherichia coli ATCC 25922; conditions: human red blood cells (RBC), read-out: TI; method in brief: as §2
Staphylococcus aureus [6] = experiment: Antimicrobial activity against Staphylococcus aureus assessed as cell wall mesosome structure and septum of bacteria at 117 uM after 3 hrs by transmission electron microscopy; assay type: functional, organism-based
[7] = Therapeutic index, ratio of EC50 for human RBC hemolytic activity to MIC for methicillin-resistant Staphylococcus aureus ATCC 33591; conditions: human red blood cells (RBC), read-out: TI; method in brief: as §2
Escherichia coli = experiment: Antimicrobial activity against Escherichia coli ATCC 25922; assay type: functional
Staphylococcus aureus [8] = experiment: Antimicrobial activity against Staphylococcus aureus ATCC 25923; assay type: functional
Pseudomonas aeruginosa = experiment: Antimicrobial activity against Pseudomonas aeruginosa ATCC 27853; assay type: functional
[9] = Therapeutic index, ratio of EC50 for human RBC hemolytic activity to MIC for methicillin-resistant Staphylococcus epidermidis ATCC 27626; conditions: human red blood cells (RBC), read-out: TI; method in brief: as §2
[10] = Therapeutic index, ratio of EC50 for human RBC hemolytic activity to MIC for Pseudomonas aeruginosa ATCC 27853; conditions: human red blood cells (RBC), read-out: TI; method in brief: as §2
[11] = Hemolytic activity against human RBC assessed as hemoglobin release after 1 hr; assay type: ADME, cell-based; conditions: Erythrocyte
Method in brief: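 Heparinized human blood freed of plasma by centrifugation, washed three times in 37 °C PBS, diluted to 10% hematocrit and added to compound in PBS (1–1000 μg/mL) to 1% v/v erythrocytes. PBS negative, 0.1% v/v Triton X-100 positive control.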

[12] = Permeability of the compound across phospholipid vesicle based barrier model at pH 7.4; assay type: ADME
Method in brief: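 Passive diffusion through phospholipid vesicle-based barriers (egg lipid extract, ~82% phosphatidylcholine) on filter inserts at room temperature. Donor in phosphate buffer pH 7.4, or pH 5.5 for a poorly soluble compound; acceptor always pH 7.4. Inserts moved to fresh acceptor wells; UV 230 nm at 1, 2, 3, 3.5, 4, 4.5, 5 h; barrier resistance checked afterwards.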

Compound	Activity (Staphylococcus aureus [1])	MIC [2] [µM]	selectivity ratio [3]	MIC (Staphylococcus aureus [4]) [µM]	selectivity ratio [5]	Activity (Staphylococcus aureus [6])	selectivity ratio [7]	MIC (Escherichia coli) [µM]	MIC (Staphylococcus aureus [8]) [µM]	MIC (Pseudomonas aeruginosa) [µM]	selectivity ratio [9]	selectivity ratio [10]	EC50 [11] [µM]	permeability [12]
NCCNC(=O)C(CN)(Cc1ccc2ccccc2c1)Cc1ccc2ccccc2c1.O=C(O)C(F)(F)F.O=C(O)C(F)(F)F	Active	3.9	117	7.8	19	Active	59	24	3.9	55	117	8.3	457	
CN1CCN(C(=O)C(CN)(Cc2ccc(C(C)(C)C)cc2)Cc2ccc(C(C)(C)C)cc2)CC1.O=C(O)C(F)(F)F.O=C(O)C(F)(F)F		7.2	23	15	23		23	15	15	289	48	1.2	348	
CC(C)(C)c1ccc(CC(CN)(Cc2ccc(C(C)(C)C)cc2)C(=O)NCCN)cc1.O=C(O)C(F)(F)F.O=C(O)C(F)(F)F		3.8	4.7	3.8	2.3		4.7	7.7	3.8	23	4.7	0.8	18	
NCCNC(=O)C(CN)(Cc1ccc(C(F)(F)F)cc1)Cc1ccc(C(F)(F)F)cc1.O=C(O)C(F)(F)F.O=C(O)C(F)(F)F		15	28	7.4	8		57	52	15		28		425	
CN(C)CCN1CCN(C(=O)C(CN)(Cc2ccc3ccccc3c2)Cc2ccc3ccccc3c2)CC1.O=C(O)C(F)(F)F.O=C(O)C(F)(F)F		14	20	3.4	8.5		120	48	20		29		409	permeable
CN(C)CCNC(=O)C(CN)(Cc1ccc(C(C)(C)C)cc1)Cc1ccc(C(C)(C)C)cc1.O=C(O)C(F)(F)F.O=C(O)C(F)(F)F		3.7	37	7.4	37		37	7.4	7.4	74	74	3.7	274	
CN1CCN(C(=O)C(CN)(Cc2ccc3ccccc3c2)Cc2ccc3ccccc3c2)CC1.O=C(O)C(F)(F)F.O=C(O)C(F)(F)F		15	20	7.4	14		41	22	15		20		303	permeable
CN(C)CCN1CCN(C(=O)C(CN)(Cc2ccc(C(F)(F)F)cc2)Cc2ccc(C(F)(F)F)cc2)CC1.O=C(O)C(F)(F)F.O=C(O)C(F)(F)F		65	25	6.5	8.6		172	129	45		17		1120	
CN1CCN(C(=O)C(CN)(CCCc2ccccc2)CCCc2ccccc2)CC1		315 (≈ 128 µg/mL)		315 (≈ 128 µg/mL)				315 (≈ 128 µg/mL)	315 (≈ 128 µg/mL)					
CN(C)CCN1CCN(C(=O)C(CN)(Cc2ccc(C(C)(C)C)cc2)Cc2ccc(C(C)(C)C)cc2)CC1.O=C(O)C(F)(F)F.O=C(O)C(F)(F)F		13	26	13	26		26	13	13	255	26	1.3	337	
CN(C)CCNC(=O)C(CN)(Cc1ccc(C(F)(F)F)cc1)Cc1ccc(C(F)(F)F)cc1.O=C(O)C(F)(F)F.O=C(O)C(F)(F)F		21	33	7.1	9.4		66	50	14		22		468	
CN(C)CCNC(=O)C(CN)(Cc1ccc2ccccc2c1)Cc1ccc2ccccc2c1.O=C(O)C(F)(F)F.O=C(O)C(F)(F)F		7.5	16	7.5	5.1		16	23	7.5	300	16	0.4	117	permeable
CN(C)CCNC(=O)C(CN)(CCCc1ccccc1)CCCc1ccccc1.O=C(O)C(F)(F)F.O=C(O)C(F)(F)F		56	9.1	56	3.2		9.1	160	56		9.1		507	
CN(C)CCN1CCN(C(=O)C(CN)(CCCc2ccccc2)CCCc2ccccc2)CC1		72 (≈ 33.5 µg/mL)		72 (≈ 33.5 µg/mL)				289 (≈ 134 µg/mL)	289 (≈ 134 µg/mL)					
NCCNC(=O)C(CN)(CCCc1ccccc1)CCCc1ccccc1.O=C(O)C(F)(F)F.O=C(O)C(F)(F)F		25	19	59	4.1		23	336	71		55		1380	
CN1CCN(C(=O)C(CN)(Cc2ccc(C(F)(F)F)cc2)Cc2ccc(C(F)(F)F)cc2)CC1.O=C(O)C(F)(F)F.O=C(O)C(F)(F)F		70	11	14	7.5		38	70	49		7.5		525	
